Compound activity: PubChem BioAssay, several laboratories
The list is not random: actives were taken first. Their share in the collection is about 2.3%.
SR-BI HDL uptake – mouse SR-BI HDL lipid transfer inhibition | ldlA[mSR-BI] CHO cells, DiI-HDL uptake fluorescence, 3 h | inhibition, % at 12.5 µM | Q61009 | actives 0.96% (n = 320,000);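 active = mean replicate inhibition of at least 70% and a set share of replicates each scoring 70 or more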
SR-BI DiI-HDL act – activators of SR-BI mediated HDL lipid uptake; actives 0.096% (n = 320,000); AID 504775; activation, % at 12.5 µM; CHO ldlA[mSR-BI] cells, DiI-HDL uptake fluorescence, 3 h; 100 = double the neutral-control signal;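 active = mean replicate activation of at least 60% and every replicate at or above 60%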
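Material – SR-BI-overexpressing, LDLR-lacking CHO cells · Medium – BSA-supplemented, HEPES-buffered Ham's F12, pH 7.4 · Doses – single concentration · Times – compound with DiI-HDL co-incubation, 3 h at 37 °C · Measured by – bottom-read fluorescence, 550/595 nm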
CAL PDZ FP-1 – human CAL PDZ-peptide interaction inhibition | Q9HD26 | purified CAL PDZ, TMR-peptide fluorescence polarization, 1 h | inhibition, % at 20 µM | actives 0.02% (n = 330,000);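 active = highest replicate inhibition of at least 40%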
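Material – purified CerCALP PDZ construct · Detection – FP readout, S and P plane fluorescence · Measure – percent inhibition from loss of millipolarization · Controls – unlabelled peptide for full inhibition, DMSO wells as neutral · Probe or stimulus – TMR-labelled reporter peptide T*-PRC34 bound in PDZ groove · Times – 1 h at RT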
ATG4B inhibitor – ATG4B (human) cysteine protease inhibition | actives 0.51% (n = 340,000) | AID 504462 | ATG4B cleavage of LC3-PLA2, NBD-HPC fluorescence, 1 h | Q9Y4P1 | inhibition, % at 8.33 µM; in the data active = inhibition above about 40%
Target sequence (Q9Y4P1 whole entry, looked up): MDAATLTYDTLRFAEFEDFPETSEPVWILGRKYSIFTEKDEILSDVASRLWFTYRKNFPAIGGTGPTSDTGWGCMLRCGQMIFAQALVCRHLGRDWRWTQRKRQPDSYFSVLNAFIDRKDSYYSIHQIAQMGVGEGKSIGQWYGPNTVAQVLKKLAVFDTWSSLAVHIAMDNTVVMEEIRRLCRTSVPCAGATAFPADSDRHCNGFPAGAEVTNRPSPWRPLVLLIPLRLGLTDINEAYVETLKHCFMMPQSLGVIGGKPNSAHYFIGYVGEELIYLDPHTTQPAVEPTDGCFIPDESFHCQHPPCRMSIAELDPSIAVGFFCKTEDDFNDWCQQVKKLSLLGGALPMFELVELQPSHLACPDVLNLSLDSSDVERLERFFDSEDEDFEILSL
CAL PDZ FP-2 – inhibitors of human CAL PDZ peptide binding | inhibition, % at 24.9 µM | actives 0.92% (n = 300,000) | purified CAL PDZ, TMR-peptide fluorescence polarization, 1 h | AID 602252;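 active = mean inhibition of at least 30% with at least half of replicates also reaching 30%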
A number is an active result; . = inactive; / = not tested or not shown; + = active, no number.

SMILES | SR-BI HDL uptake | SR-BI DiI-HDL act | CAL PDZ FP-1 | ATG4B inhibitor | CAL PDZ FP-2
Cc1ccc2nc(C(Cl)(Cl)Cl)nc(N/N=C/c3ccncc3)c2c1 | . | . | / | . | .
O=c1c2c3nc4ccccc4nc3n(/N=C/c3ccco3)c2ncn1CCC1=CCCCC1 | . | 67 | . | . | .
Cc1cccc(C)c1-c1ccc(CN2C(CC(C)C)C(=O)N(Cc3cn(CC4CCCCC4)nn3)CCS2(=O)=O)cc1 (stereo not given) | . | . | . | . | .
O=[N+]([O-])c1ccc(NC(c2ccccc2)c2ccc3cccnc3c2O)cc1 (stereo not given) | 80 | . | . | . | 91
CCN(C(=O)COC(=O)Cc1ccc(F)cc1)c1c(N)n(Cc2ccccc2)c(=O)[nH]c1=O | . | . | . | . | .
Cc1cccc(NC(=O)c2ccccc2SCc2ccc(F)cc2)n1 | . | . | . | . | 60
COc1ccc(OC)c(NC(=O)NCCN2CCN(c3ccccc3)CC2)c1 | . | . | . | . | .
COC(=O)c1ccccc1NC(=S)N1CCN(C2CCCCC2)CC1 | . | . | . | . | 61
CCN1CCN(C(=O)c2ccc3c(c2)c(C)c(C)n3Cc2ccccc2)CC1 | . | . | . | . | .
Cc1cccn2c(CN[C@H]3CCCCNC3=O)c(C(=O)N3CCOCC3)nc12 | . | . | . | . | .
COc1ccc(NCC(=O)N/N=C/c2cc([N+](=O)[O-])ccc2N2CCCC2)cc1 | 86.5 | . | . | . | .
COc1c2c(cc3oc(=O)c4c5ccc(O)cc5oc4c13)OC(C)(C)CC2 | 89.2 | . | . | . | .
CCN(CC)S(=O)(=O)c1cc(NC(=O)CSc2nc3c(cc2C#N)C(=O)CC(C)(C)C3)ccc1C | 72 | . | . | . | .
CCOC(=O)C1(C)Oc2ccccc2C(C(=O)OC)=C1C(=O)OC (stereo not given) | . | . | . | . | +
C=CCOc1ccc(/C=C/C(=O)OCC(=O)N2CCN(S(=O)(=O)c3ccc(C)cc3C)CC2)cc1 | . | . | . | . | 47
CCCCN(C(=O)c1ccc(C)o1)c1c(N)n(CC(C)C)c(=O)[nH]c1=O | . | . | . | . | .
Cc1ccnc(NC(=O)CNC(=O)c2ccc(Br)o2)c1 | . | . | . | . | .
Cc1ccc2c(c1)CC1(CN2C)C(=O)OC2(CCCCC2)OC1=O | . | . | . | . | 78
C=CCn1cc(/C=N/N2C(=O)C3C4C=CC(C4)C3C2=O)c2ccccc21 (stereo not given) | . | . | . | . | .
CN(C)c1cccc(C(=O)NNC(=O)/C=C/c2cccs2)c1 | . | . | . | . | 77.1
COC(=O)C1=C(C(=O)OC)SC(=C2C(=S)C(C)(C)N(C(=O)C3CC3)c3ccccc32)S1 | 97.4 | . | . | . | .
CC(C)c1ccc(C2OCC(C)([N+](=O)[O-])CO2)cc1 (stereo not given) | . | . | . | . | 91
CCOC(=O)N1CCC(Nc2c(Nc3ccc(F)cc3)c(=O)c2=O)CC1 | . | . | . | . | 59
Cc1ccc(C(=O)Nc2sc3c(c2C#N)CCCCC3)cc1C | . | . | . | . | .
COC(=O)C(C)N(C(=O)c1ccc(Cl)cc1)c1c(C)cccc1C (stereo not given) | . | . | . | . | .
SMILES | SR-BI HDL uptake | SR-BI DiI-HDL act | CAL PDZ FP-1 | ATG4B inhibitor | CAL PDZ FP-2
CCOCCCNC(=O)CCCOc1ccccc1 | . | . | . | . | 70
COC(=O)c1ccc(C2/C(=C(/O)c3ccc4c(c3)CC(C)O4)C(=O)C(=O)N2Cc2ccncc2)cc1 (stereo not given) | . | . | . | . | .
CCc1ccc(S(=O)(=O)Nc2cc(SCC(=O)O)c(O)c3ccccc23)cc1 | . | . | . | . | .
CC(C)(C)c1ccc(/C=N/N2CCN(c3ccccn3)CC2)cc1 | . | . | . | . | 53.5
COc1ccc(CCNS(=O)(=O)c2ccc(-n3cnnn3)cc2)cc1OC | . | . | . | . | +
OC(CNc1ccccc1)COc1ccc(OCC(O)CNc2ccccc2)cc1 (stereo not given) | 74 | . | . | . | .
O=C(NC1CCN(C(=O)Nc2cccc(Cl)c2)CC1)c1ccco1 | . | . | . | . | 58
C=CCOc1ccc(/C=N/NC(=O)c2c(C)nc3ccc(Cl)cn23)cc1 | . | . | / | . | .
O=C(CSc1nnc(SCc2ccc(Cl)cc2)s1)N/N=C/c1ccc(C(=O)O)cc1 | . | . | . | . | 47
CCOc1ccc(NS(=O)(=O)c2ccc(NC(=O)c3ccccc3C(=O)O)cc2)cc1 | . | . | . | . | 75.8
Cc1ccc(C)c(S(=O)(=O)Nc2cc(SCC(=O)O)c(O)c3ccccc23)c1 | . | . | 45 | . | .
CCOc1ccc(C(=O)COC(=O)Cn2cnc3c2c(=O)n(C)c(=O)n3C)cc1 | . | . | . | . | .
Oc1ccc(C[C@H]2CNC(=S)N2CC2CCCN2C[C@H](Cc2ccccc2)N2C[C@H](Cc3ccc(O)cc3)N(CC3CCCCCC3)C2=S)cc1 (stereo not given in full) | . | 86 | . | / | .
C=CCNC(=S)N/N=C/c1ccc(-c2ccc(Cl)cc2Cl)o1 | 70.7 | . | . | . | .
COc1ccc(CCN2CC(C(=O)NCCN3CCOC3=O)CCC2=O)cc1 (stereo not given) | . | . | . | . | .
COc1cccc(CNC(=O)CNS(=O)(=O)c2ccc(Br)s2)c1 | . | . | . | . | .
COc1ccc(C2CC(O)(c3ccccc3)Oc3cc(OC)cc(OC)c32)cc1 (stereo not given) | . | . | . | . | .
O=C(O)c1[nH]c2ccccc2c1C(c1ccccc1)c1c(C(=O)O)[nH]c2ccccc12 | . | . | 45 | . | 56
O=C(NCCc1ccccc1C(F)(F)F)C1CCC(=O)N(CCCN2CCCC2=O)C1 (stereo not given) | . | . | . | . | 52
CCOc1[nH]n(-c2ccccc2)c(=O)c1C=Nc1ccc(OC)cc1 | . | . | . | . | .
O=C(Cn1c(=O)oc2cc(S(=O)(=O)N3CCCC3)ccc21)Nc1ccccc1Br | . | . | . | . | 60.6
COc1ccccc1CCNC(=O)C(=O)NCC1OCCN1S(=O)(=O)c1ccc([N+](=O)[O-])cc1 (stereo not given) | . | . | . | . | .
COc1c(CC=C(C)C)c(O)cc2oc(=O)c3c4ccc(O)cc4oc3c12 | / | / | / | . | /
O=C(Nc1ccc(Cl)c([N+](=O)[O-])c1)c1ccc2c(c1)OCCO2 | . | . | . | . | 30
O=C(COc1ccccc1)Nc1ccccc1N1CCN(c2ccc(F)cc2)CC1 | 80 | . | . | . | .
SMILES | SR-BI HDL uptake | SR-BI DiI-HDL act | CAL PDZ FP-1 | ATG4B inhibitor | CAL PDZ FP-2
COc1ccc(-c2cc(C(=O)Nc3c(C)n(C)n(-c4ccccc4)c3=O)c3ccccc3n2)cc1 | / | / | . | . | .
CCOc1cc2[nH]c(=S)n(C3CCN(Cc4ccccc4)CC3)c(=O)c2cc1OCC | 75 | . | . | . | .
CCOc1ccc(S(=O)(=O)N2CCN(Cc3ccccc3)CC2)cc1 | . | . | . | . | /
CC(=O)C[C@H](O)CC(=O)[C@H]1OC(=O)[C@@H](C)CCCCc2ccccc21 | . | . | . | / | .
CC[C@H](C)[C@@H](C(=O)NCCCCCCCCCCC(=O)N1CCN(C(=O)OC(C)(C)C)CC1)n1cc(CCCCCNC(=O)OC(C)(C)C)nn1 | 71 | . | . | . | .
O=[N+]([O-])c1ccccc1CCc1cnc(Cl)s1 | 84 | . | . | . | .
